Test results taken from publication PMC7736561 (Angewandte Chemie (International ed. in English), 2020).

Experiments:
[1] = Self-aggregation in water by absorption spectrum; type: physicochemical; conditions: absorption spectrum in water (Figures S7, S10)
Water solubility = type: physicochemical; conditions: in water
[2] = Chemical stability of squaraine fluorophore in PBS; type: physicochemical; conditions: pH 7.4, followed over 15 hours (Figure S11A)
[3] = Histology staining of bone sections; design: species or system mouse
Outline: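 Thin sections of mouse tibia were treated with a 5 μM probe solution for 30 minutes and then imaged by fluorescence microscopy. For the demineralized comparison, slices were pre-treated with EDTA before staining. A charge-balanced, net-neutral peptide probe served as the control stain.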

Asp-N = assay: Proteolytic degradation by Asp-N endoproteinase, LCMS analysis; type: in vitro ADME; conditions: SF8(DDDDG)2 vs linear azido-DDDDG, 2 hours
Outline: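 The test compound and the linear pentapeptide comparator were each incubated separately at 10 μM with Asp-N, an endoproteinase that cleaves peptide bonds on the N-terminal side of aspartic acid residues.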

Row | Substance | self-aggregation [1] | water solubility (Water solubility) | chemical stability, fluorescence profile of solution [2] | staining of demineralized bone slices ([3]; bone slices demineralized with pre-treatment of EDTA (Figure S26)) | staining of bone histology slices ([3]; thin sections of mouse tibia bone, probe 5 μM, 30 minutes) | factor by which proteolytic degradation of the peptide sequence was reduced (Asp-N)
1 | (azido-DDDDG)2 [SR(azido-DDDDG)2] | formation of non-fluorescent H-aggregates | low solubility |  |  |  | 
2 | (azido-RRRG)2 [SR(azido-RRRG)2] | unaggregated | soluble | almost completely bleached after a few hours |  |  | 
3 | (DDDDG)2 (bicyclic or more) [SF8(DDDDG)2] | no molecular self-aggregation | high water-solubility |  | no staining | strongly stained the mineral segments | 3.8
